This passage reports Ratio, TN and Km results from ChEMBL document CHEMBL1127689, “Novel 4-(aryloxy)tetrahydropyridine analogs of MPTP as monoamine oxidase A and B substrates” (J Med Chem, 1994).

Data set [1] deals with T1, Amine oxidase [flavin-containing] A (Homo sapiens, UniProt P21397).
T1 sequence (P21397 whole entry): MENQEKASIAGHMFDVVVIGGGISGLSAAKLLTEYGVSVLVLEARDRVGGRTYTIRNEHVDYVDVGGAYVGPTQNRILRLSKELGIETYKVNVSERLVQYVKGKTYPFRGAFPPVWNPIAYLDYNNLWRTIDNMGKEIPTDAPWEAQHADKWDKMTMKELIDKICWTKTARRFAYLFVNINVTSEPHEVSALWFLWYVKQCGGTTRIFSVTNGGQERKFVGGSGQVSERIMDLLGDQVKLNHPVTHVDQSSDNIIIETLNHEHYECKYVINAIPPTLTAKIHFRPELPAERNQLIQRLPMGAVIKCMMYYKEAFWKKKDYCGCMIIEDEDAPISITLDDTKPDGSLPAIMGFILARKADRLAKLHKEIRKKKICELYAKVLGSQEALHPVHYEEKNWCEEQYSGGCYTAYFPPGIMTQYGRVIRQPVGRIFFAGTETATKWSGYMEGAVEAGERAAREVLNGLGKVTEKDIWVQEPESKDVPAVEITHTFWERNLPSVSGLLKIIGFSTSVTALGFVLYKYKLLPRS
The experiment in a line: Ratio of turnover to Km for human MAO-A. The method in brief: (§1)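 MAO-A preparation was diluted 1:4 in 20 mM phosphate, pH 7.4, with 20% w/v glycerol and used at 0.17 μM. Four substrate concentrations were used, from 500–62.5 μM solutions in 100 mM sodium phosphate, pH 7.4, after 1 min at 37 °C. Initial rates were taken from the 324 nm amino enone absorbance, read every 3 s for 2 min, in duplicate. Km and TN came from double-reciprocal plots.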

The target in data set [2] is T1, Amine oxidase [flavin-containing] A. As to the kind of experiment: Turnover number (TN) for human mono-amine oxidase MAO-A. The method in brief:
as §1

Data set [3] has as its target T2, Amine oxidase [flavin-containing] B (Bos taurus, UniProt P56560).
T2 sequence (P56560 whole entry): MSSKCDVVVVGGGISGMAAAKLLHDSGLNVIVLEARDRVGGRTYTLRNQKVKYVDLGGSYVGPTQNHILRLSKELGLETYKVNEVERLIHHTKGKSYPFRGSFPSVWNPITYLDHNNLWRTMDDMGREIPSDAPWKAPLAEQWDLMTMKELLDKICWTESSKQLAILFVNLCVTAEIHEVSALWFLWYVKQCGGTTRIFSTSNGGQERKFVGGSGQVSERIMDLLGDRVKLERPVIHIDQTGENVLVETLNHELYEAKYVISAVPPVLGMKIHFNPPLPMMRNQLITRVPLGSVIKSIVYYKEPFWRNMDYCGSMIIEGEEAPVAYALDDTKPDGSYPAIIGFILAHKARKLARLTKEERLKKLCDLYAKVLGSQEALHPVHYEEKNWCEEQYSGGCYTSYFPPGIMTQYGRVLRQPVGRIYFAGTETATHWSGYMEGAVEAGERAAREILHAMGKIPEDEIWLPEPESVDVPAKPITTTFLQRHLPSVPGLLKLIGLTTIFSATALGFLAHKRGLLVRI
The experiment in a line: Ratio of turnover to Km for bovine MAO-B. Particulars: cattle. In outline: (§2)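 Bovine liver mitochondrial MAO-B, partially purified, at 0.087 μM. Four substrate concentrations were used, from 500–62.5 μM solutions in 100 mM sodium phosphate, pH 7.4. Each was equilibrated 1 min at 37 °C before enzyme was added. Amino enone formation was read at 324 nm every 3 s for 2 min, in duplicate. Km and TN came from Lineweaver-Burk double-reciprocal plots of initial rates.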

Data set [4] deals with T2, Amine oxidase [flavin-containing] B. As to the kind of experiment: Turnover number (TN) for bovine mono-amine oxidase B MAO-B. Particulars: cattle. In outline: as §2
The next data set concerns the target T3, MAO-B (Bos taurus, UniProt P56560).
T3 sequence (P56560 whole entry): T2 sequence (P56560 whole entry)
As to the kind of experiment: (§3) Oxidation by bovine mono-amine oxidase B MAO-B. Particulars: cattle, bovine monoamine oxidase B (MAO-B) enzyme. In outline:
as §2

For data set [5], the target named is T1, Amine oxidase [flavin-containing] A. The experiment in a line: Oxidation by human mono-amine oxidase MAO-A. In outline: as §1
For data set [6], the target named is T2, Amine oxidase [flavin-containing] B. The data set is described as §3. Particulars: cattle. The method in brief:
as §2

For the molecule `CN1CC=C(Oc2ccc(Cl)cc2Cl)CC1`, the Ratio is listed as 3290 in data set [1] and 1334 in data set [3]. Besides, the TN in data set [2] was 95 M min-1 M-1; in data set [4], 223 M min-1 M-1.
The matching figures for `CCCCc1ccc(OC2=CCN(C)CC2)cc1`: 1676, 1090, 85 M min-1 M-1 and 92 M min-1 M-1.
Broadly, the Km is the concentration of substrate that gives half-maximal velocity. For the molecule `CN1CC=C(Oc2cc3ccccc3c3ccccc23)CC1`, the Km at MAO-B is over 1000 µM. For the same molecule, in data set [1], the Ratio is reported as 212. The TN in data set [2] is 59 M min-1 M-1; in data set [4], > 200 M min-1 M-1.
Consider `CN1CC=C(Oc2cccc3ccccc23)CC1`, for which the Ratio was 1567 in data set [1] and 565 in data set [3]. For the same molecule, the TN in data set [2] is given as 227 M min-1 M-1; in data set [4], 81 M min-1 M-1.
On to `CN1CC=C(Cc2cc3ccccc3c3ccccc23)CC1`, for which the Ratio in data set [1] stood at 759. The TN in data set [2] is recorded as 365 M min-1 M-1; in data set [4], > 53 M min-1 M-1.
As to `CN1CC=C(Cc2ccc3ccccc3c2)CC1`, the Ratio in data set [1] is 3340; in data set [3], 310. Further, the values for the TN in data set [2] and in data set [4] were 121 M min-1 M-1 and 276 M min-1 M-1, respectively. Moreover, the Km in data set [5] was 36 µM.
For `CN1CC=C(Cc2cccc3ccccc23)CC1`, the Michaelis constant (Km) in data set [6] worked out at 847 µM; in data set [5] it was 167 µM. For the same molecule, the Ratio in data set [1] came to 2590; in data set [3], 105. Moreover, the TN in data set [2] is on record as 433 M min-1 M-1; in data set [4], 89 M min-1 M-1.
For the molecule `CN1CC=C(c2ccccc2)CC1`, the Ratio in data set [1] was found to be 143; in data set [3], 523. Moreover, the TN is recorded as 20 M min-1 M-1 in data set [2] and 204 M min-1 M-1 in data set [4].
The matching figures for `CN1CC=C(Oc2ccc(-c3ccccc3)cc2)CC1`: 1710, 363, 173 M min-1 M-1 and 103 M min-1 M-1.
The matching figures for `CN1CC=C(Oc2ccc(C(C)(C)C)cc2)CC1`: 855, 395, 111 M min-1 M-1 and 22 M min-1 M-1.
Take `CN1CC=C(Oc2ccc3ccccc3c2)CC1`: the Ratio in data set [1] was determined as 2685; in data set [3] it was 1214. Besides, the TN in data set [2] is 207 M min-1 M-1; in data set [4], 333 M min-1 M-1.
Take `CN1CC=C(Cc2ccccc2)CC1`: the Km in data set [6] turned out to be 154 µM; in data set [5] it was 66 µM. Also, the Ratio was 139 in data set [1] and 1250 in data set [3]. For the same molecule, the figures for the TN in data set [2] and in data set [4] were 9 M min-1 M-1 and 193 M min-1 M-1, respectively.
Take `CN1CC=C(Oc2ccccc2)CC1`: the Ratio in data set [1] is on record as 2359; in data set [3] it was 4151. Besides, the TN in data set [2] is 130 M min-1 M-1; in data set [4], 241 M min-1 M-1.
Take `NCc1ccccc1` [BENZYLAMINE]: the Km in data set [6] worked out at 290 µM. Besides, the Ratio in data set [3] came to 963. The TN in data set [4] is recorded as 283 M min-1 M-1.
In the case of `NCCC(=O)c1ccccc1N` [KYNURAMINE], the Ratio in data set [1] turned out to be 860. In data set [2], the TN is given as 146 M min-1 M-1. Further, in data set [5], the Michaelis constant (Km) stood at 170 µM.
